Test results from ChEMBL document CHEMBL5126593, “Design, Synthesis, and Biological Evaluation of a Novel Series of 4-Guanidinobenzoate Derivatives as Enteropeptidase Inhibitors with Low Systemic Exposure for the Treatment of Obesity” (J Med Chem, 2022).
Active and inactive are the calls of the source. No cut-off for these calls is given here.

What was measured:
[1] = Permeability of the compound at pH 7.4 by PAMPA; type: ADME; conditions: read-out: permeability
[2] = Permeability of the compound at pH 5.0 by PAMPA; type: ADME; conditions: read-out: permeability
[3] = biological target: Enteropeptidase (Homo sapiens) (UniProt P98073); assay: Inhibition of human recombinant Enteropeptidase assessed as inhibition based on initial velocity using 5FAM-Abu-Gly-Asp -Asp-Asp -Lys-Ile-Val-Gly-Gly-Lys-(CPQ2)-Lys-Lys-NH2 as substrate by fluorescence based plate reader method; conditions: TDE = time-dependent effect
Chain of Enteropeptidase (Homo sapiens) (P98073 2-784 limits assumed): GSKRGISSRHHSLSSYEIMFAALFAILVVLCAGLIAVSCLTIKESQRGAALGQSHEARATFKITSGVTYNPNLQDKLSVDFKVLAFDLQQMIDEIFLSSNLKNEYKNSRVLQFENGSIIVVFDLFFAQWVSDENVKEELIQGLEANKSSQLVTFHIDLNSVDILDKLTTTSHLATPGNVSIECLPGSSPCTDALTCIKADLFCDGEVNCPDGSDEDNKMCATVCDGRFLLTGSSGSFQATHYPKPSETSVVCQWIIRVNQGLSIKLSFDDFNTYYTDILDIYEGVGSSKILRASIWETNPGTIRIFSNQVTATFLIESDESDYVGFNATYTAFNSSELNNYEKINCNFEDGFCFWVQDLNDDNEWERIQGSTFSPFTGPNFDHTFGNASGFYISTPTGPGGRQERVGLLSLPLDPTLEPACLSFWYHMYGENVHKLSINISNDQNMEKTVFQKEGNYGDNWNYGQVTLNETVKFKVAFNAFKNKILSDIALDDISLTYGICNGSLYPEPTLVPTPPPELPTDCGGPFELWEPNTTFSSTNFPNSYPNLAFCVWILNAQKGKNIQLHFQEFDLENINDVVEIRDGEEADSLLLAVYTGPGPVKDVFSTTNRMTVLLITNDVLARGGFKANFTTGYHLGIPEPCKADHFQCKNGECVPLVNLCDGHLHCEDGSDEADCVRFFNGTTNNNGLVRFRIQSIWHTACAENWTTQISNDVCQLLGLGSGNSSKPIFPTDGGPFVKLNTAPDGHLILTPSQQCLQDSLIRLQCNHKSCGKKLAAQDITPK
Chain of Enteropeptidase (Homo sapiens) (P98073 785-1019 limits assumed): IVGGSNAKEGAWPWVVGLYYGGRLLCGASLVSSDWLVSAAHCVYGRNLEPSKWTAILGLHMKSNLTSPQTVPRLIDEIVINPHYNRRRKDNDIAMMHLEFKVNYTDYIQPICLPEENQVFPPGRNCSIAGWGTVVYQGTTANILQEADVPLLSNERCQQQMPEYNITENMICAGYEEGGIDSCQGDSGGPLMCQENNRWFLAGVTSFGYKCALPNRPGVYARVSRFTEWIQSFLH
Method in brief: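 Human recombinant enzyme prepared as a 24 mU/mL solution in 50 mM tricine pH 8.0, 0.01% Tween 20, 10 mM CaCl2. Compound in DMSO/buffer mixed with 2.1 μM substrate solution; enzyme added to start the reaction at room temperature. Fluorescence (ex 485/em 535 nm) read at 6 min. Inhibition taken relative to no-compound and no-enzyme controls. IC50 with 95% CI.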

[4] = Aqueous stability of the compound at pH 1.2 assessed as compound decomposition measured after 24 hrs by HPLC analysis; type: physicochemical; conditions: aqueous solution, read-out: Drug degradation
Method in brief: (§1)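 Compounds at 10 μg/mL in Japanese Pharmacopoeia 17th ed. disintegration-test fluids (first fluid pH 1.2, second fluid pH 6.8), with 10% DMSO if needed, held at 37 °C. HPLC run at start and at 24 h. Decomposition derived from peak areas as residual content.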

[5] = Aqueous stability of the compound at pH 6.8 assessed as compound decomposition measured after 24 hrs by HPLC analysis; type: physicochemical; conditions: aqueous solution, read-out: Drug degradation; method in brief: as §1
[6] = Cmax in mouse plasma at 60 mg/kg, po; type: ADME, organism-based; set-up: dose 60 mg/kg, route po
[7] = Tmax in mouse plasma at 10 mg/kg, sc; type: ADME, organism-based
[8] = Cmax in mouse plasma at 10 mg/kg, sc; type: ADME, organism-based; set-up: dose 10 mg/kg, route sc
[9] = Tmax in mouse plasma at 60 mg/kg, po; type: ADME, organism-based
[10] = MRT in mouse plasma at 60 mg/kg, po; type: ADME, organism-based
[11] = MRT in mouse plasma at 10 mg/kg, sc; type: ADME, organism-based
Mus musculus = assay: In vivo inhibition of entero-peptidase in mouse assessed as increase in fecal protein content at 60 mg/kg, po; type: functional, organism-based
Method in brief: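 HFD-fed male mice (D12079B diet, 14–21 weeks old) dosed orally at 60 mg/kg, with 0.5% methylcellulose as vehicle. Whole feces collected overnight and fecal protein output determined.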

[12] = Oral bioavailability in non-fasted Sprague-Dawley rat plasma at 1 mg/kg administered as cassette dose by LC/MS/MS analysis; type: ADME, organism-based; conditions: in vivo, BLD = below limit of detection
Method in brief: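 Non-fasted SD rats given cassette oral dose of 1 mg/kg, suspended in 0.5% methylcellulose. Plasma obtained from collected blood; compound measured by LC–MS/MS.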

Rattus norvegicus [13] = assay: Anti-obesity activity in diet-induced obese F344/Jcl rat model assessed as increase in fecal protein output at 1 to 10 mg/kg, po measured on day 28; type: functional, organism-based; conditions: dose 1-10 mg/kg, time 28.0 day
Method in brief: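 Male DIO F344/Jcl rats on HFD D12451 (45 kcal % fat), n = 6 per group. Oral dosing at 1, 3 or 10 mg/kg in 0.5% methylcellulose vehicle for 4 weeks from 36 weeks of age. Fecal protein output measured; mean ± SD; statistics vs vehicle.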

Rattus norvegicus [14] = assay: Anti-obesity activity in diet-induced obese F344/Jcl rat model assessed as reduction in food intake at 1 to 10 mg/kg, po administered for 28 days; type: functional, organism-based; conditions: dose 1-10 mg/kg, time 28.0 day
Method in brief: (§2)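 Male DIO F344/Jcl rats fed HFD D12451 (45 kcal % fat, 20 kcal % protein, 35 kcal % carbohydrate) from six weeks of age. Oral dosing in 0.5% methylcellulose vehicle starts at 36 weeks of age and continues 4 weeks. Body weight recorded every 1–4 days. n = 6 per group; mean ± SD; Dunnett's t-test or one-tailed Williams' test vs vehicle.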

Rattus norvegicus [15] = assay: Anti-obesity activity in diet-induced obese F344/Jcl rat model assessed as body weight loss administered orally for 28 days measured every 4 days; type: functional, organism-based; conditions: route po, time 4.0 weeks, DDE = dose-dependent effect; method in brief: as §2

Row | SMILES | Papp [1] | Papp [2] | inhibition [3] | degraded at 24 h [4] | degraded at 24 h [5] | also measured
1 | CS(=O)(=O)O.N=C(N)Nc1ccc(C(=O)Oc2ccccc2)cc1 | < 0.2 ×10⁻⁶ cm/s | < 0.2 ×10⁻⁶ cm/s | Tde |  |  | 
2 | N=C(N)Nc1ccc(C(=O)Oc2cccc(CC(=O)N[C@@H](CC(=O)O)C(=O)O)c2)cc1 |  |  |  | 2.8% | 5.8% | 
3 | Cl.N=C(N)Nc1ccc(C(=O)Oc2ccc(CC(=O)N[C@@H](CC(=O)O)C(=O)O)cc2)cc1 |  |  |  | 2.5% | 5% | Cmax [6]: 1360 ng/mL; Tmax [7]: 0.5 h; Cmax [8]: 13400 ng/mL; Tmax [9]: 1.67 h; MRT [10]: 5.07 h; MRT [11]: 0.98 h; inhibition (Mus musculus): Active
4 | N=C(N)Nc1ccc(C(=O)Oc2cccc(C(=O)N[C@@H](CC(=O)O)C(=O)O)c2)cc1 |  |  |  | 3.9% | 8.6% | 
5 | N=C(N)Nc1ccc(C(=O)Oc2cccc(C3=NO[C@](CC(=O)O)(C(=O)O)C3)c2)cc1 |  |  |  |  |  | F [12]: Bld; Activity (Rattus norvegicus [13]): Active; Activity (Rattus norvegicus [14]): Active; Activity (Rattus norvegicus [15]): Dde
6 | N=C(N)Nc1ccc(C(=O)Oc2ccc(CC(=O)NCC(=O)O)cc2)cc1.O=C(O)C(F)(F)F | 0.2 ×10⁻⁶ cm/s | 0.2 ×10⁻⁶ cm/s | Tde |  |  | 
